Experimental data published in ChEMBL document CHEMBL4627348, “Synthesis of (1,3,4-thiadiazol-2-yl)-acrylamide derivatives as potential antitumor agents against acute leukemia cells” (Bioorg Med Chem Lett, 2020).
Calls of active or inactive are those of the source. The rule behind the calls is not given here.

How the values were obtained:
[1] = (§1) Cytotoxicity against HEK293T cells assessed as growth inhibition at 20 uM after 48 hrs by CCK8 assay relative to control; type: cell-based, HEK-293T; conditions: human, HEK293T cells; read-out: GI
Summary of the method: (§2)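 Single-dose screen at 20 μM in RS4;11 (human ALL), HL-60 (human promyelocytic leukemia) and HEK293T (normal-cell model). Cells exposed 48 h, viability read by CCK-8, growth inhibition ratio expressed relative to control.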

[2] = system: HL-60; experiment: Antiproliferative activity against human HL60 cells assessed as growth inhibition at 20 uM after 48 hrs by CCK-8 assay relative to control; type: functional; conditions: HL-60, 48 h, read-out: GI; summary of the method: as §2
[3] = system: RS4-11; experiment: Induction of apoptosis in human RS4:11 cells assessed as late apoptotic cells at 40 uM after 48 hrs by Annexin-V and 7-AAD staining based flow cytometric analysis (reference value: 2.71%); type: functional
[4] = system: HEK-293T; experiment: Cytotoxicity against human HEK293T cells assessed as growth inhibition after 48 hrs by CCK8 assay; type: cell-based
[5] = system: RS4-11; experiment: Induction of apoptosis in human RS4:11 cells assessed as PARP degradation at 2.5 to 40 uM after 48 hrs by Western blot analysis; type: functional, cell-based
Summary of the method: (§3)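 RS4;11 cells treated 48 h at concentrations from 2.5 to 40 μM, DMSO as negative control. Western blot for full-length PARP (116 kDa) and cleaved PARP (89 kDa), plus cleaved caspase-3 and cleaved caspase-9.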

[6] = system: RS4-11; experiment: Antiproliferative activity against human RS4:11 cells assessed as growth inhibition at 20 uM after 48 hrs by CCK-8 assay relative to control; type: functional; conditions: RS4-11, 48 h, read-out: GI; summary of the method: as §2
[7] = system: RS4-11; experiment: Induction of apoptosis in human RS4:11 cells assessed as increase in cleaved PARP protein expression after 48 hrs by Western blot analysis; type: functional, cell-based; summary of the method: as §3
[8] = system: RS4-11; experiment: Induction of apoptosis in human RS4:11 cells assessed as increase in cleaved caspase-3 protein expression after 48 hrs by Western blot analysis; type: functional, cell-based; summary of the method: as §3
[9] = system: RS4-11; experiment: Induction of apoptosis in human RS4:11 cells assessed as necrotic cells at 40 uM after 48 hrs by Annexin-V and 7-AAD staining based flow cytometric analysis (reference value: 0.67%); type: functional
[10] = system: RS4-11; experiment: Induction of apoptosis in human RS4:11 cells assessed as increase in cleaved caspase-9 protein expression after 48 hrs by Western blot analysis; type: functional, cell-based; summary of the method: as §3
[11] = system: RS4-11; experiment: Induction of apoptosis in human RS4:11 cells assessed as increase in cleaved PARP protein expression at 2.5 to 40 uM after 48 hrs by Western blot analysis; type: functional, cell-based; summary of the method: as §3
[12] = system: RS4-11; experiment: Induction of apoptosis in human RS4:11 cells assessed as early apoptotic cells at 40 uM after 48 hrs by Annexin-V and 7-AAD staining based flow cytometric analysis (reference value: 2.56%); type: functional
[13] = system: RS4-11; experiment: Induction of mitochondrial membrane potential loss in human RS4:11 cells at 40 uM after 48 hrs by MitoSense Red staining based fluorescence assay; type: functional, cell-based
Summary of the method: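 RS4;11 cells exposed 48 h at 5–40 μM, DMSO as negative control. Stained with MitoSense Red and analysed by flow cytometry. Loss of mitochondrial membrane potential is read as a drop in Red2 fluorescence.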

[14] = system: RS4-11; experiment: Antiproliferative activity against human RS4:11 cells assessed as growth inhibition after 48 hrs by CCK-8 assay; type: functional, cell-based; conditions: RS4-11, 48 h
[15] = system: RS4-11; experiment: Induction of apoptosis in human RS4:11 cells assessed as viable cells at 40 uM after 48 hrs by Annexin-V and 7-AAD staining based flow cytometric analysis (reference value: 94.06%); type: functional; conditions: RS4-11, 48 h, read-out: Activity
[16] = system: HL-60; experiment: Antiproliferative activity against human HL60 cells assessed as growth inhibition after 48 hrs by CCK-8 assay; type: functional, cell-based; conditions: HL-60, 48 h
[17] = system: HEK-293T; experiment: as §1; type: cell-based; conditions: human, hek-293t, 48 h, 20 µM; summary of the method: as §2

IC50 [14] | IC50 [16] | SMILES | inhibition at 48 h, 20 µM [1] | inhibition of growth at 20 µM [2] | Activity [3] | IC50 [4] | Activity [5] | inhibition of growth at 20 µM [6] | Activity [7] | Activity [8] | Activity [9] | Activity [10] | Activity [11] | Activity [12] | Activity [13] | viability at 40 µM [15] | growth inhibition (GI) [17]
0.84 µM | 3.12 µM | COc1ccc(Cc2nnc(NC(=O)/C(C#N)=C/c3ccccc3OS(=O)(=O)c3ccc(OC)cc3)s2)cc1 | 30% | 100% | 72.63% | > 50 µM | Active | 78% | Dose-dependent effect | Dose-dependent effect | 2.58% | Dose-dependent effect | Active | 5.07% | Active | 19.7% | 
3.67 µM | 10.9 µM | COc1ccc(Cc2nnc(NC(=O)/C(C#N)=C/c3ccccc3OS(=O)(=O)c3ccc([N+](=O)[O-])cc3)s2)cc1 | 17% | 51% |  | > 50 µM |  | 70% |  |  |  |  |  |  |  |  | 
1.25 µM | 4.36 µM | COc1ccc(S(=O)(=O)Oc2ccccc2/C=C(\C#N)C(=O)Nc2nnc(Cc3ccc(Cl)cc3)s2)cc1 | 26% | 99% | 76.08% | > 50 µM | Active | 77% | Dose-dependent effect | Dose-dependent effect | 2.68% | Dose-dependent effect | Active | 5% | Active | 16.2% | 
 |  | N#C/C(=C\c1ccccc1OS(=O)(=O)c1ccccc1[N+](=O)[O-])C(=O)Nc1nnc(Cc2cccc3ccccc23)s1 |  | 23% |  |  |  | 66% |  |  |  |  |  |  |  |  | Non-Toxic
4.75 µM | 5.23 µM | COc1ccc(S(=O)(=O)Oc2ccccc2/C=C(\C#N)C(=O)Nc2nnc(-c3cccs3)s2)cc1 | 40% | 67% |  | > 20 µM |  | 76% |  |  |  |  |  |  |  |  | 
> 20 µM | 11.1 µM | N#C/C(=C\c1ccccc1OS(=O)(=O)c1ccc(OC(F)(F)F)cc1)C(=O)Nc1nnc(-c2cc3ccccc3[nH]2)s1 | 53% | 59% |  | 14.4 µM |  | 26% |  |  |  |  |  |  |  |  | 
1.21 µM | 4.05 µM | COc1ccc(S(=O)(=O)Oc2ccccc2/C=C(\C#N)C(=O)Nc2nnc(Cc3ccc(F)cc3)s2)cc1 | 20% | 100% | 61.84% | > 50 µM | Active | 76% | Dose-dependent effect | Dose-dependent effect | 2.07% | Dose-dependent effect | Active | 5.88% | Active | 30.2% | 
> 20 µM | 7.94 µM | CC(=O)Nc1ccc(S(=O)(=O)Oc2cccc(/C=C(\C#N)C(=O)Nc3nnc(-c4cccs4)s3)c2)cc1 | 20% | 71% |  | > 20 µM |  | 33% |  |  |  |  |  |  |  |  | 
 |  | N#C/C(=C\c1ccccc1OS(=O)(=O)c1ccccc1[N+](=O)[O-])C(=O)Nc1nnc(Cc2cccc(F)c2)s1 |  | 23% |  |  |  | 68% |  |  |  |  |  |  |  |  | Non-Toxic
10.5 µM | 17.5 µM | N#C/C(=C\c1ccccc1OS(=O)(=O)c1ccc(C(F)(F)F)cc1)C(=O)Nc1nnc(-c2cccs2)s1 | 57% | 55% |  | 12.3 µM |  | 58% |  |  |  |  |  |  |  |  | 
 |  | N#C/C(=C\c1ccccc1OS(=O)(=O)c1ccc([N+](=O)[O-])cc1)C(=O)Nc1nnc(Cc2ccccc2)s1 |  | 20% |  |  |  | 57% |  |  |  |  |  |  |  |  | Non-Toxic
 |  | N#C/C(=C\c1ccccc1OS(=O)(=O)c1ccc([N+](=O)[O-])cc1)C(=O)Nc1nnc(Cc2cccc(F)c2)s1 |  | 18% |  |  |  | 65% |  |  |  |  |  |  |  |  | Non-Toxic
1.21 µM | 3.88 µM | COc1ccc(S(=O)(=O)Oc2ccccc2/C=C(\C#N)C(=O)Nc2nnc(Cc3cccc(F)c3)s2)cc1 | 29% | 100% |  | > 50 µM |  | 74% |  |  |  |  |  |  |  |  | 
 |  | COc1ccccc1-c1nnc(NC(=O)/C(C#N)=C/c2cccc(OS(=O)(=O)c3ccc(C)cc3)c2)s1 |  | 73% |  |  |  | 41% |  |  |  |  |  |  |  |  | Non-Toxic
1.01 µM | 4.08 µM | COc1ccc(S(=O)(=O)Oc2ccccc2/C=C(\C#N)C(=O)Nc2nnc(Cc3ccc(C)cc3)s2)cc1 | 28% | 100% |  | > 50 µM |  | 79% |  |  |  |  |  |  |  |  | 
 |  | N#C/C(=C\c1ccccc1OS(=O)(=O)c1ccc(F)cc1)C(=O)Nc1nnc(Cc2ccc(F)cc2)s1 |  | 13% |  |  |  | 59% |  |  |  |  |  |  |  |  | Non-Toxic
> 20 µM | 8.75 µM | Cc1ccc(S(=O)(=O)Oc2cccc(/C=C(\C#N)C(=O)Nc3nnc(-c4cccs4)s3)c2)cc1 | 43% | 62% |  | > 20 µM |  | 25% |  |  |  |  |  |  |  |  | 
 |  | COc1ccc(-c2nnc(NC(=O)/C(C#N)=C/c3cccc(OS(=O)(=O)c4ccc(C)cc4)c3)s2)cc1 |  | 73% |  |  |  | 79% |  |  |  |  |  |  |  |  | Non-Toxic
> 20 µM | 5.78 µM | Cc1ccc(S(=O)(=O)Oc2cccc(/C=C(\C#N)C(=O)Nc3nnc(C)s3)c2)cc1 | 27% | 71% |  | > 50 µM |  | 28% |  |  |  |  |  |  |  |  | 
4.02 µM |  | COc1ccc(Cc2nnc(NC(=O)/C(C#N)=C/c3ccccc3OS(=O)(=O)c3ccc(Cl)cc3)s2)cc1 | 34% |  |  | > 50 µM |  | 79% |  |  |  |  |  |  |  |  | 
1.06 µM | 3.17 µM | COc1ccc(S(=O)(=O)Oc2ccccc2/C=C(\C#N)C(=O)Nc2nnc(Cc3ccccc3)s2)cc1 | 23% | 100% |  | > 50 µM |  | 78% |  |  |  |  |  |  |  |  | 
> 20 µM | 8.37 µM | COc1ccc(S(=O)(=O)Nc2cccc(/C=C(\C#N)C(=O)Nc3nnc(-c4cccs4)s3)c2)cc1 | 21% | 77% |  | > 20 µM |  | 40% |  |  |  |  |  |  |  |  | 
1.36 µM | 4.7 µM | COc1ccc(S(=O)(=O)Oc2ccccc2/C=C(\C#N)C(=O)Nc2nnc(Cc3cccc4ccccc34)s2)cc1 | 29% | 98% |  | > 50 µM |  | 78% |  |  |  |  |  |  |  |  | 
> 20 µM | 11.5 µM | Cc1ccc(S(=O)(=O)Oc2ccccc2/C=C(\C#N)C(=O)Nc2nnc(C)s2)cc1 | 35% | 78% |  | > 20 µM |  | 33% |  |  |  |  |  |  |  |  | 
 |  | N#C/C(=C\c1ccccc1OS(=O)(=O)c1ccc(Cl)cc1)C(=O)Nc1nnc(Cc2cccc3ccccc23)s1 | 16% | 15% |  |  |  | 68% |  |  |  |  |  |  |  |  | 
